Reference: ChEMBL document CHEMBL1142527, “Tricyclic [1,2,4]triazine 1,4-dioxides as hypoxia selective cytotoxins” (J Med Chem, 2008)

Columns and labels:
HT-29 [1] = assay: Metabolic stability in human HT-29 multicellular layer assessed as apparent first-order rate constant under anoxic condition; format: ADME, cell-based
Procedure, shortened: (§1)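 Stirred single-cell suspensions of anoxic HT29 cells are exposed for 3 h at a drug concentration giving roughly one log kill by 1 h. Clonogenic survival is followed, and extracellular drug is monitored by HPLC. Concentration-time data are fitted for the apparent first-order metabolic rate constant k_met, scaled to MCL cell density. CT₁₀ and M₁₀ (drug metabolized at 10% survival) are interpolated from the fitted PK/PD model.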

HT-29 [2] = assay: Drug diffusion coefficient in human HT-29 multicellular layer under 95% oxygen by liquid scintillation counting; format: ADME, cell-based
Procedure, shortened: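 Tissue diffusion coefficient D measured in HT29 multicellular layers held under 95% O₂ to suppress bioreductive metabolism. Reported as ×10⁻⁷ cm²s⁻¹.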

SiHa [3] = assay: Cytotoxicity against human SiHa cells after 4 hrs under strict hypoxic condition; format: functional, cell-based
HT-29 [4] = assay: Drug metabolism in human HT-29 cells assessed as amount of drug metabolized for one log of cell kill at their CT10 concentration for 1 hr; format: ADME, cell-based; conditions: ht-29, 1 h; procedure, shortened: as §1
HT-29 [5] = assay: Cytotoxicity against human HT-29 cells after 4 hrs under strict hypoxic condition; format: functional, cell-based
SiHa [6] = assay: Hypoxic cytotoxicity ratio, ratio of aerobic IC50 to anoxic IC50 for human SiHa cells; format: functional
[7] = Solubility at 22 degC in culture medium in presence of 5% fetal calf serum; format: physicochemical; conditions: culture medium with 5% fetal calf serum; read-out: solubility
Procedure, shortened: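 Solubility of the HCl salts is determined in culture medium containing 5% fetal calf serum at 22 °C.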

HT-29 [8] = assay: Cytotoxicity against human HT-29 cells assessed as AUC-time curve providing 10% surviving fraction by clonogenic assay; format: functional
HT-29 [9] = assay: Hypoxic cytotoxicity ratio, ratio of aerobic IC50 to anoxic IC50 for human HT-29 cells; format: functional

Q: For `CCCN(CCC)CCNc1n[n+]([O-])c2cc3c(cc2[n+]1[O-])CCC3`, which Activity (HT-29 [1]) is on record?
A: 1.07 min⁻¹

Q: What about the D (HT-29 [2]) of the same compound?
A: 1.92e-06 cm²/s

Q: And the IC50 (SiHa [3]; Homo sapiens, SiHa, 4 h)?
A: 700 nM

Q: What about the Activity (HT-29 [4]) of the same compound?
A: 3941 µM

Q: What about the IC50 (HT-29 [5]; Homo sapiens, HT-29, 4 h) of the same compound?
A: 2500 nM

Q: And the “Ratio IC50” value (SiHa [6])?
A: 91

Q: What about the solubility [7] of the same compound?
A: 20 mM

Q: And the Activity (HT-29 [8])?
A: 31.8 µM·h

Q: What about the “Ratio IC50” value (HT-29 [9]) of the same compound?
A: 77

Q: For `[O-][n+]1nc(NCCN2CCCCC2)[n+]([O-])c2cc3c(cc21)CCC3`, which Activity (HT-29 [1]) is on record?
A: 1.25 min⁻¹

Q: What about the D (HT-29 [2]) of the same compound?
A: 1.19e-06 cm²/s

Q: And the IC50 (SiHa [3]; Homo sapiens, SiHa, 4 h)?
A: 1300 nM

Q: What about the Activity (HT-29 [4]) of the same compound?
A: 2444 µM

Q: And the IC50 (HT-29 [5]; Homo sapiens, HT-29, 4 h)?
A: 5800 nM

Q: And the “Ratio IC50” value (SiHa [6])?
A: 143

Q: What about the solubility [7] of the same compound?
A: 1.9 mM

Q: What about the Activity (HT-29 [8]) of the same compound?
A: 15.6 µM·h

Q: What about the “Ratio IC50” value (HT-29 [9]) of the same compound?
A: 49

Q: Which Activity (HT-29 [1]) does the source give for `CN(C)CCNc1n[n+]([O-])c2cc3c(cc2[n+]1[O-])CCC3` here?
A: 0.44 min⁻¹

Q: And the D (HT-29 [2])?
A: 5.9e-07 cm²/s

Q: What about the IC50 (SiHa [3]; Homo sapiens, SiHa, 4 h) of the same compound?
A: 700 nM

Q: And the Activity (HT-29 [4])?
A: 815 µM

Q: What about the IC50 (HT-29 [5]; Homo sapiens, HT-29, 4 h) of the same compound?
A: 2300 nM

Q: What about the “Ratio IC50” value (SiHa [6]) of the same compound?
A: 111

Q: What about the solubility [7] of the same compound?
A: > 51 mM

Q: What about the Activity (HT-29 [8]) of the same compound?
A: 16 µM·h

Q: And the “Ratio IC50” value (HT-29 [9])?
A: 152

Q: Which Activity (HT-29 [1]) does the source give for `CN(C)CCNc1n[n+]([O-])c2cc3c(cc2[n+]1[O-])CCO3` here?
A: 3.15 min⁻¹

Q: What about the D (HT-29 [2]) of the same compound?
A: 4.3e-07 cm²/s

Q: What about the IC50 (SiHa [3]; siha) of the same compound?
A: 300 nM

Q: What about the Activity (HT-29 [4]; 1 h) of the same compound?
A: 6732 µM

Q: What about the IC50 (HT-29 [5]; ht-29) of the same compound?
A: 2400 nM

Q: And the “Ratio IC50” value (SiHa [6])?
A: 87

Q: And the solubility [7]?
A: > 48 mM

Q: What about the Activity (HT-29 [8]) of the same compound?
A: 18.6 µM·h

Q: And the “Ratio IC50” value (HT-29 [9])?
A: 23

Q: For `CN(C)CCNc1n[n+]([O-])c2c3c(ccc2[n+]1[O-])CCC3`, which Activity (HT-29 [1]) is on record?
A: 0.74 min⁻¹

Q: What about the D (HT-29 [2]) of the same compound?
A: 8.4e-07 cm²/s

Q: And the IC50 (SiHa [3]; Homo sapiens, SiHa, 4 h)?
A: 1600 nM

Q: And the Activity (HT-29 [4])?
A: 2219 µM

Q: And the IC50 (HT-29 [5]; Homo sapiens, HT-29, 4 h)?
A: 3000 nM

Q: And the “Ratio IC50” value (SiHa [6])?
A: 99

Q: What about the solubility [7] of the same compound?
A: > 54 mM

Q: What about the Activity (HT-29 [8]) of the same compound?
A: 26.3 µM·h

Q: And the “Ratio IC50” value (HT-29 [9])?
A: 67
